Measured values from different studies.
Organism: Leishmania donovani
Effect on: parasite growth

Structure (SMILES) | technique | cell line | concentration | time | setting | quantity | value
C[C@@H]1[C@H](O)[C@@H](C)/C=C/C=C/C=C/C=C/C=C/C=C/C=C/[C@H](O[C@@H]2O[C@H](C)[C@@H](O)[C@H](N)[C@@H]2O)C[C@@H]2O[C@](O)(C[C@@H](O)C[C@@H](O)[C@H](O)CC[C@@H](O)C[C@@H](O)CC(=O)O[C@H]1C)C[C@H](O)[C@H]2C(=O)O | resazurin |  |  | 72 h | promastigote | IC90 | 1.8 µg/mL
COc1cc(NC(C)CCCNC(=S)NCCCC(C)Nc2cc(OC)cc3cccnc23)c2ncccc2c1.Cl.Cl (stereo not drawn) | resazurin |  |  |  | promastigote | IC90 | 20 to 31 µg/mL
C[C@@H]1[C@H](O)[C@@H](C)/C=C/C=C/C=C/C=C/C=C/C=C/C=C/[C@H](O[C@@H]2O[C@H](C)[C@@H](O)[C@H](N)[C@@H]2O)C[C@@H]2O[C@](O)(C[C@@H](O)C[C@@H](O)[C@H](O)CC[C@@H](O)C[C@@H](O)CC(=O)O[C@H]1C)C[C@H](O)[C@H]2C(=O)O | MTT |  |  | 48 h | amastigote | IC90 | 1800 nM
C[C@@H]1[C@H](O)[C@@H](C)/C=C/C=C/C=C/C=C/C=C/C=C/C=C/[C@H](O[C@@H]2O[C@H](C)[C@@H](O)[C@H](N)[C@@H]2O)C[C@@H]2O[C@](O)(C[C@@H](O)C[C@@H](O)[C@H](O)CC[C@@H](O)C[C@@H](O)CC(=O)O[C@H]1C)C[C@H](O)[C@H]2C(=O)O |  |  |  |  | promastigote | IC50 | 135 nM
c1ccc(CN2CCN(c3nc(-c4ccccn4)nc4ccccc34)CC2)cc1 | imaging | THP-1 |  |  | intracellular, amastigote | IC50 | 2600 nM
CCCCCCCCCCCCCCCCOP(=O)([O-])OCC[N+](C)(C)C | resazurin |  | 50 µM | 72 h | promastigote | inhibition | 100%
COc1ccccc1-c1n[nH]c2nc(NC3CCN(C(=O)Cc4ccc(OCCOCCN)cc4)CC3)ncc12 |  |  |  |  | amastigote | EC50 | 1990 nM
c1ccc(CNc2nc(-c3ccccn3)nc3ccccc23)cc1 | imaging | THP-1 |  |  | intracellular, amastigote | IC50 | 1100 nM
COc1ccccc1-c1n[nH]c2nc(N[C@H]3CC[C@H](NS(=O)(=O)CCCOCCOCCN)CC3)ncc12 |  |  |  |  | amastigote | EC50 | 4210 nM
CCCCCCCC/C=C\CCCCCCCCCCCCOP(=O)([O-])OCC[N+](C)(C)C | resazurin |  | 25 µM | 72 h | promastigote | inhibition | 106%
N=C(N)c1ccc(OCCCCCOc2ccc(C(=N)N)cc2)cc1 | resazurin |  |  |  | promastigote | IC50 | 1 µg/mL
COc1ccccc1-c1n[nH]c2nc(NC3CCN(C(=O)Cc4ccc(OCCOCCNC(=O)OC(C)(C)C)cc4)CC3)ncc12 |  |  |  |  | amastigote | EC50 | 4200 nM
